In publication PMC10092221 (Journal of Clinical Pharmacology, 2022):
Where “and” joins values, the source holds several entries; their conditions need not be identical. Equal values may be shown once. Read-outs that look alike come from different tables or passages of the source.

Tests used:
[1] = Capmatinib/CMN288 pharmacokinetics, inhibition cohort; type: in vivo, human (healthy subjects); conditions: for AUCinf geometric mean ratio (90%CI) / AUClast geometric mean ratio (90%CI) / Cmax geometric mean ratio (90%CI): itraconazole + capmatinib 200 mg / capmatinib alone
Procedure, shortened: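 Inhibition cohort of healthy subjects (n = 27): a single fasted oral 200 mg dose on day 1, then a 4-day washout. Itraconazole 200 mg was given daily on days 5–14, and 200 mg test compound was dosed 1 h after the sixth itraconazole dose (day 10). Plasma was sampled serially to 96 h after each dose and assayed by validated LC-MS/MS (LLOQ ≈1.0 ng/mL). Test/reference ratios are antilogged point estimates with 2-sided 90%CIs.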

[2] = Capmatinib/CMN288 pharmacokinetics, induction cohort; type: in vivo, human (healthy subjects); conditions: for AUC(0-inf): AUCinf; for AUC(0-t): AUClast; for AUCinf geometric mean ratio (90%CI) / AUClast geometric mean ratio (90%CI) / Cmax geometric mean ratio (90%CI): rifampicin + capmatinib 400 mg / capmatinib alone
Procedure, shortened: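 Healthy subjects (induction cohort, n = 26) received a single fasted oral 400 mg dose on day 1, then a 4-day washout. Rifampicin 600 mg was given daily on days 5–13, with 400 mg test compound coadministered with the sixth dose on day 10. Serial plasma was drawn to 72 h after each dose and frozen <–70°C. Parent and metabolite were measured by validated LC-MS/MS (LLOQ ≈1.0 ng/mL). Ratios are antilogged 90%CIs.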

[3] = type: in vivo, human (healthy subjects); conditions: for Maximum increase of serum creatinine concentration from baseline: at 24 hours
Procedure, shortened: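 Blood was drawn from healthy subjects at 0, 2, 4, 8, 24, 48 and 72 h after the day-1 single fasted oral dose: 200 mg in the inhibition cohort, 400 mg in the induction cohort. Creatinine and cystatin C were measured in each sample. Change from baseline was summarized descriptively by time point.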

Safety assessment = type: in vivo, human (healthy subjects)
MATE1 = conditions: read-out: Ki, MATE1 inhibition; in vitro; ref Novartis data on file; cited from earlier work
MATE2K = conditions: read-out: Ki, MATE2K inhibition; in vitro; ref Novartis data on file; cited from earlier work
[4] = therapeutic dose 400 mg twice daily, cited from earlier work
OATP1B1 = conditions: cited from earlier work
OATP1B3 = conditions: cited from earlier work
[5] = healthy subjects, used for sample size; cited from earlier work
[6] = itraconazole 200 mg daily; cited from earlier work
[7] = inhibition cohort, healthy subjects, single oral capmatinib 200 mg + itraconazole 200 mg/day, plasma
[8] = inhibition cohort, healthy subjects, single oral capmatinib 200 mg alone, plasma
[9] = induction cohort, healthy subjects, single oral capmatinib 400 mg + rifampicin 600 mg/day, plasma
[10] = induction cohort, healthy subjects, single oral capmatinib 400 mg alone, plasma
[11] = capmatinib + itraconazole compared to capmatinib alone
[12] = capmatinib + rifampicin compared to capmatinib alone
[13] = human, plasma, po, adjusted geometric mean, induction cohort, healthy subjects, single oral capmatinib 400 mg + rifampicin 600 mg/day, plasma
[14] = human, plasma, po, geometric mean (geometric CV%), induction cohort, healthy subjects, single oral capmatinib 400 mg + rifampicin 600 mg/day, plasma
[15] = human, plasma, po, mean (CV%), induction cohort, healthy subjects, single oral capmatinib 400 mg + rifampicin 600 mg/day, plasma
[16] = single dose 200 mg capmatinib, inhibition cohort
[17] = single dose 400 mg capmatinib, induction cohort
[18] = induction cohort N=26 (capmatinib 400 mg, rifampicin 600 mg/day)
[19] = inhibition cohort N=27 (capmatinib 200 mg, itraconazole 200 mg/day)

CNC(=O)c1ccc(-c2nn3c(Cc4ccc5ncccc5c4)cnc3[nH]c2=O)cc1F [CMN288]
CMN288 AUCinf, geometric mean (geometric CV%) [1, 7]: 4290 (42.3) ng · h/mL | CMN288 AUCinf, mean (CV%) [1, 7]: 4600 (35.7) ng · h/mL | CMN288 AUClast, geometric mean (geometric CV%) [1, 7]: 4260 (43.2) ng · h/mL | CMN288 AUClast, mean (CV%) [1, 7]: 4570 (36.0) ng · h/mL | CMN288 Cmax, geometric mean (geometric CV%) [1, 7]: 590 (63.8) ng/mL | CMN288 Cmax, mean (CV%) [1, 7]: 682 (50.8) ng/mL | CMN288 tmax, median (range) [1, 7]: 2.00 (0.983–4.01) h | MR (AUCinf), metabolite-to-parent drug ratio, mean (CV%) [1, 7]: 0.572 (25.1) | MR (AUClast), metabolite-to-parent drug ratio, mean (CV%) [1, 7]: 0.570 (25.6) | MR (Cmax), metabolite-to-parent drug ratio, mean (CV%) [1, 7]: 0.462 (29.2) | CMN288 AUCinf, geometric mean (geometric CV%) [1, 8]: 3640 (36.6) ng · h/mL | CMN288 AUCinf, mean (CV%) [1, 8]: 3870 (35.5) ng · h/mL | CMN288 AUClast, geometric mean (geometric CV%) [1, 8]: 3580 (37.6) ng · h/mL | CMN288 AUClast, mean (CV%) [1, 8]: 3810 (36.2) ng · h/mL | CMN288 Cmax, geometric mean (geometric CV%) [1, 8]: 665 (48.7) ng/mL | CMN288 Cmax, mean (CV%) [1, 8]: 736 (47.0) ng/mL | CMN288 tmax, median (range) [1, 8]: 1.01 (0.968–6.02) h | MR (AUCinf), metabolite-to-parent drug ratio, mean (CV%) [1, 8]: 0.699 (25.4) | MR (AUClast), metabolite-to-parent drug ratio, mean (CV%) [1, 8]: 0.685 (27.5) | MR (Cmax), metabolite-to-parent drug ratio, mean (CV%) [1, 8]: 0.533 (30.5) | CMN288 AUCinf, geometric mean (geometric CV%) [2, 9]: 5110 (31.9) ng · h/mL | CMN288 AUCinf, mean (CV%) [2, 9]: 5360 (32.1) ng · h/mL | CMN288 AUClast, geometric mean (geometric CV%) [2, 9]: 5070 (32.3) ng · h/mL | CMN288 AUClast, mean (CV%) [2, 9]: 5320 (32.5) ng · h/mL | CMN288 Cmax, geometric mean (geometric CV%) [2, 9]: 1570 (39.8) ng/mL | CMN288 Cmax, mean (CV%) [2, 9]: 1690 (38.1) ng/mL | CMN288 tmax, median (range) [2, 9]: 0.998 (0.924–3.00) h | MR (AUCinf), metabolite-to-parent drug ratio, mean (CV%) [2, 9]: 1.37 (26.0) | MR (AUClast), metabolite-to-parent drug ratio, mean (CV%) [2, 9]: 1.35 (25.0) | MR (Cmax), metabolite-to-parent drug ratio, mean (CV%) [2, 9]: 1.17 (28.9) | CMN288 AUCinf, geometric mean (geometric CV%) [2, 10]: 7420 (28.4) ng · h/mL | CMN288 AUCinf, mean (CV%) [2, 10]: 7710 (30.1) ng · h/mL | CMN288 AUClast, geometric mean (geometric CV%) [2, 10]: 7310 (28.4) ng · h/mL | CMN288 AUClast, mean (CV%) [2, 10]: 7600 (30.2) ng · h/mL | CMN288 Cmax, geometric mean (geometric CV%) [2, 10]: 1500 (41.4) ng/mL | CMN288 Cmax, mean (CV%) [2, 10]: 1610 (39.2) ng/mL | CMN288 tmax, median (range) [2, 10]: 0.994 (0.957–3.00) h | MR (AUCinf), metabolite-to-parent drug ratio, mean (CV%) [2, 10]: 0.634 (25.2) | MR (AUClast), metabolite-to-parent drug ratio, mean (CV%) [2, 10]: 0.627 (25.1) | MR (Cmax), metabolite-to-parent drug ratio, mean (CV%) [2, 10]: 0.492 (30.8)

CNC(=O)c1ccc(-c2cnc3ncc(Cc4ccc5ncccc5c4)n3n2)cc1F [Capmatinib]
Increase of geometric mean AUCinf with itraconazole [1, 11]: 42% | Increase of geometric mean AUClast with itraconazole [1, 11]: 41% | AUC(0-t) ([1]; human, plasma, po, 200 mg): 5430 ng·h/mL | AUC(0-inf) ([1]; human, plasma, po, AUCinf, geometric mean (geometric CV%), inhibition cohort, healthy subjects, single oral capmatinib 200 mg + itraconazole 200 mg/day, plasma): 7450 ng·h/mL | Cmax ([1]; human, plasma, po, adjusted geometric mean, inhibition cohort, healthy subjects, single oral capmatinib 200 mg + itraconazole 200 mg/day, plasma): 1300 ng/mL | Cmax ([1]; human, plasma, po, geometric mean (geometric CV%), inhibition cohort, healthy subjects, single oral capmatinib 200 mg + itraconazole 200 mg/day, plasma): 1290 ng/mL | Cmax ([1]; human, plasma, po, mean (CV%), inhibition cohort, healthy subjects, single oral capmatinib 200 mg + itraconazole 200 mg/day, plasma): 1410 ng/mL | AUCinf, adjusted geometric mean [1, 7]: 7360 ng·h/mL | AUCinf, mean (CV%) [1, 7]: 7680 (24.3) ng · h/mL | AUClast, adjusted geometric mean [1, 7]: 7340 ng·h/mL | AUClast, mean (CV%) [1, 7]: 7660 (24.5) ng · h/mL | CL/F, geometric mean (geometric CV%) [1, 7]: 26.8 (26.4) L/h | CL/F, mean (CV%) [1, 7]: 27.8 (28.1) L/h | t1/2, geometric mean (geometric CV%) [1, 7]: 6.05 (31.3) h | t1/2, mean (CV%) [1, 7]: 6.34 (32.8) h | tmax, median (range) [1, 7]: 2.00 (0.495–4.01) h | AUCinf, geometric mean (geometric CV%) [1, 8]: 5280 (30.6) ng · h/mL | AUClast, adjusted geometric mean [1, 8]: 5220 ng·h/mL | AUClast, geometric mean (geometric CV%) [1, 8]: 5220 (30.6) ng · h/mL | CL/F, geometric mean (geometric CV%) [1, 8]: 37.9 (30.6) L/h | CL/F, mean (CV%) [1, 8]: 39.6 (33.4) L/h | Cmax, adjusted geometric mean [1, 8]: 1260 ng/mL | Cmax, geometric mean (geometric CV%) [1, 8]: 1260 (46.9) ng/mL | Cmax, mean (CV%) [1, 8]: 1380 (40.4) ng/mL | Tmax, median [1, 8]: 1.00 h | tmax, median (range) [1, 8]: 1.00 (0.505–4.00) h | AUCinf geometric mean ratio (90%CI) [1]: 1.42 (1.33–1.52) | AUClast geometric mean ratio (90%CI) [1]: 1.41 (1.29–1.53) | Cmax geometric mean ratio (90%CI) [1]: 1.03 (0.866–1.22) | AUCinf geometric mean ratio (90%CI) ([1]; listed as capmatinib): 1.42 | AUClast geometric mean ratio (90%CI) ([1]; listed as capmatinib): 1.41 | Cmax geometric mean ratio (90%CI) ([1]; listed as capmatinib): 1.03 | Tmax median difference (minimum to maximum differences) ([1]; itraconazole + capmatinib 200 mg vs capmatinib alone): 0.489 (–3.02 to 3.00) h | Decrease of geometric mean AUCinf with rifampicin [2, 12]: 66.5% and 67% | Decrease of geometric mean AUClast with rifampicin [2, 12]: 67.8% | Decrease of geometric mean Cmax with rifampicin [2, 12]: 55.9% and 55% | Tmax ([2]; human, plasma, po, 400 mg): 0.994 h | AUC(0-inf) [2, 13]: 3850 ng·h/mL | AUC(0-inf) [2, 14]: 3890 ng·h/mL | AUC(0-inf) [2, 15]: 4050 ng·h/mL | AUC(0-t) [2, 13]: 3720 ng·h/mL | AUC(0-t) [2, 14]: 3720 ng·h/mL | AUC(0-t) [2, 15]: 3860 ng·h/mL | Cmax [2, 13]: 1350 ng/mL | Cmax [2, 14]: 1350 ng/mL | half-life ([2]; human, plasma, po, t1/2, mean (CV%), induction cohort, healthy subjects, single oral capmatinib 400 mg + rifampicin 600 mg/day, plasma): 11.1 h | CL/F, geometric mean (geometric CV%) [2, 9]: 103 (29.4) L/h | CL/F, mean (CV%) [2, 9]: 107 (26.1) L/h | Cmax, mean (CV%) [2, 9]: 1460 (43.4) ng/mL | t1/2, geometric mean (geometric CV%) [2, 9]: 10.3 (40.8) h | tmax, median (range) [2, 9]: 0.994 (0.478–2.00) h | CL/F, geometric mean (geometric CV%) [2, 10]: 35.4 (24.3) L/h | CL/F, mean (CV%) [2, 10]: 36.4 (23.7) L/h | tmax, median (range) [2, 10]: 0.994 (0.461–3.00) h | AUCinf geometric mean ratio (90%CI) [2]: 0.335 (0.300–0.374) | AUClast geometric mean ratio (90%CI) [2]: 0.322 (0.294–0.353) | Cmax geometric mean ratio (90%CI) [2]: 0.441 (0.387–0.502) | AUCinf geometric mean ratio (90%CI) ([2]; listed as capmatinib): 0.335 | AUClast geometric mean ratio (90%CI) ([2]; listed as capmatinib): 0.322 | Cmax geometric mean ratio (90%CI) ([2]; listed as capmatinib): 0.441 | Change in serum creatinine ([3]; after a single dose of capmatinib, 3-day monitoring): transient increase | Time at which serum creatinine returned to baseline [3, 16]: 48 h | Maximum increase of serum creatinine concentration from baseline [3, 16]: 21% | Time at which serum creatinine returned to baseline [3, 17]: 72 h | Maximum increase of serum creatinine concentration from baseline [3, 17]: 27.3% | Change in serum cystatin C concentration ([3]; single dose capmatinib 200 or 400 mg, both cohorts, 3-day monitoring): no change | Deaths (Safety assessment; either treatment cohort): No deaths were reported | Serious AEs (Safety assessment; either treatment cohort): No serious AEs were reported | AEs suspected to be related to the study treatment (any grade) (Safety assessment; [18]): 10 subjects | Discontinued study treatment due to AEs (Safety assessment; [18]): 1 subjects | AEs suspected to be related to the study treatment (any grade) (Safety assessment; [19]): 13 subjects | Amylase increased, grade 3 (Safety assessment; [19]): 1 subjects | Ki (MATE1): 280 nM | Ki (MATE2K): 290 nM | Cmax ([4]; read-out: Steady-state Cmax, total): 11.6 µM | Steady-state Cmax, unbound ([4]; unbound): 0.464 µM | Substrate of OATP1B1 (OATP1B1): not a substrate | Substrate of OATP1B3 (OATP1B3): not a substrate | Intrasubject coefficient of variation (CV%) for AUC [5]: 22.8% | Intrasubject coefficient of variation (CV%) for Cmax [5]: 29.9%

Cc1nnc2n1-c1ccc(Cl)cc1C(c1ccccc1Cl)=NC2 [triazolam]
Increase in exposure with itraconazole regimen [6]: 27 fold
